Experiments:
[1] = molecular target: T1, Adenosine receptor A1 (Homo sapiens) (UniProt P30542); test: Displacement of [3H]R-PIA from human recombinant A1 adenosine receptor expressed in CHO cells at 10 uM after 60 mins by liquid scintillation counting; format: cell-based
T1 sequence (whole entry): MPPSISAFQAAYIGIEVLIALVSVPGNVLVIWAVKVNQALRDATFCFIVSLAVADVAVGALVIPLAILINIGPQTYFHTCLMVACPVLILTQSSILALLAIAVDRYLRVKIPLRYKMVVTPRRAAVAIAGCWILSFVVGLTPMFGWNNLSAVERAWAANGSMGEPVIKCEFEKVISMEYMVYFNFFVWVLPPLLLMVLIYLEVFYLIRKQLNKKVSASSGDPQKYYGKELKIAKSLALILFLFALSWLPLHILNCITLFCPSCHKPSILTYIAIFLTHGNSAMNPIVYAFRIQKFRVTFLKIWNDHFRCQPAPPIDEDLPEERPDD

[2] = molecular target: Adenosine receptor A2a (Homo sapiens) (UniProt P29274); test: Displacement of [3H]CGS21680 from human recombinant A2A adenosine receptor expressed in HEK293 cells at 10 uM after 60 mins by liquid scintillation counting; format: cell-based
Chain of Adenosine receptor A2a (Homo sapiens) (P29274 whole entry): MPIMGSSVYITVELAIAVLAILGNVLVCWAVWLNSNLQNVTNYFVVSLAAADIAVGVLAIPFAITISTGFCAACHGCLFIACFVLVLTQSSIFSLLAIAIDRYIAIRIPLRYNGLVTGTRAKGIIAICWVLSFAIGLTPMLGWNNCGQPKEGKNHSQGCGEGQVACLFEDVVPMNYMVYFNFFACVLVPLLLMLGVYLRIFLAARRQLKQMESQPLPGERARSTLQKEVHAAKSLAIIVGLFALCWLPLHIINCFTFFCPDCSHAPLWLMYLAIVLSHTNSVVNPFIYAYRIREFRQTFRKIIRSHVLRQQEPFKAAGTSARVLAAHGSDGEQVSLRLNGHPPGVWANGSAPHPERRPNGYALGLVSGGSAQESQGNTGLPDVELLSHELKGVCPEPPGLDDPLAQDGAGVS

Mus musculus [3] = test: Antinociceptive activity in chronic constriction injury neutropathic pain CD-1 mouse model assessed as time for peak protection at 3 umol/kg, po; format: functional
In short: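 Male CD-1 mice (25−30 g), chronic constriction injury of left sciatic nerve (Bennett model) under isoflurane. Dosed by gavage (3 μmol/kg, 0.2 mL) at peak mechano-allodynia on day 7; vehicle 10% DMSO in 0.5% methylcellulose. Paw withdrawal threshold (g) measured on the ipsilateral hind paw from 30 min to 5 h post dose. Expressed as % reversal, mean ± SEM over n animals.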

Mus musculus [4] = test: Antinociceptive activity in chronic constriction injury neutropathic pain CD-1 mouse model assessed as maximum protection on ipsilateral hind paw at 3 umol/kg, po after 30 mins to 5 hrs post dose relative to control; format: functional; settings: CD-1, po
Mus musculus [5] = test: Antinociceptive activity in chronic constriction injury neutropathic pain CD-1 mouse model at 3 umol/kg, po after 3 hrs post dose relative to control; format: functional
CHO = test: Selectivity ratio of Ki for mouse A3 adenosine receptor expressed in HEK293 cells to Ki for human recombinant A3 adenosine receptor expressed in CHO cells; format: cell-based
[6] = molecular target: Adenosine receptor A2a (Mus musculus) (UniProt Q60613); test: Displacement of [3H]CGS21680 from mouse A2A adenosine receptor expressed in HEK293 cells at 10 uM after 60 mins by liquid scintillation counting; format: cell-based
Chain of Adenosine receptor A2a (Mus musculus) (Q60613 whole entry): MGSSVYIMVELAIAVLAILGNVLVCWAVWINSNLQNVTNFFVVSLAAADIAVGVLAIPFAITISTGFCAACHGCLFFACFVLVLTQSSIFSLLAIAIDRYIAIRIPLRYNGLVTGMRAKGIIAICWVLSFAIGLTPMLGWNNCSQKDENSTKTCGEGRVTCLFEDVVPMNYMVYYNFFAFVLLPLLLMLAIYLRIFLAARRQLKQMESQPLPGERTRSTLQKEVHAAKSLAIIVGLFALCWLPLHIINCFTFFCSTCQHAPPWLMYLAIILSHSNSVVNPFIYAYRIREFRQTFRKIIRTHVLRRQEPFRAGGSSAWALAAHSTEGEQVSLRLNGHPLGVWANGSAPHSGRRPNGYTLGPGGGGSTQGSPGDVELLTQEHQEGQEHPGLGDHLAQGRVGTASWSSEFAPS

[7] = molecular target: T2, Adenosine receptor A1 (Mus musculus) (UniProt Q60612); test: Displacement of [125I]I-AB-MECA from mouse A1 adenosine receptor expressed in HEK293 cells at 10 uM after 60 mins by liquid scintillation counting
T2 sequence (whole entry): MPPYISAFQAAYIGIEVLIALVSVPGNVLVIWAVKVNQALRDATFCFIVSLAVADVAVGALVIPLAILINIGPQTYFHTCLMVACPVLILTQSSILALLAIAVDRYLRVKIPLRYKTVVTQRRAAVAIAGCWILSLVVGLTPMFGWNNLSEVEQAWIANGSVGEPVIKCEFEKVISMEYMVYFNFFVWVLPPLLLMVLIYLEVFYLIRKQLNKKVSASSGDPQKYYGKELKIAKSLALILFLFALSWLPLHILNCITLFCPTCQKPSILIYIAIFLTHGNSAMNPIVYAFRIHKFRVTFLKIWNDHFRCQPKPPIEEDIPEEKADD

[8] = molecular target: T3, Adenosine receptor A3 (Mus musculus) (UniProt Q61618); test: Agonist activity at mouse A3 adenosine receptor expressed in HEK293 cells assessed as inhibition of forskolin-stimulated cAMP production after 15 mins relative to control; format: functional, cell-based
T3 sequence (whole entry): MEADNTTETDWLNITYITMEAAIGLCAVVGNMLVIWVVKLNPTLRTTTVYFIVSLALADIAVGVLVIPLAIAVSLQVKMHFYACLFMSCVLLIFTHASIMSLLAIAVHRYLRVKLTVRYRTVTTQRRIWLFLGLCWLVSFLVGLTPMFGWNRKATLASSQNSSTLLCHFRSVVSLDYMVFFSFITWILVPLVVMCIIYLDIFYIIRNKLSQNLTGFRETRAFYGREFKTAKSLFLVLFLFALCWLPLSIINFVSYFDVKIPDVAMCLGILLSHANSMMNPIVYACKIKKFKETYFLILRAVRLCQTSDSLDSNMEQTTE
In short: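 2 × 10^5 cells/tube, coincubated with forskolin 10 μM plus ligand for 15 min at 37 °C with shaking. Stopped with HCl. cAMP in supernatant measured by competitive binding.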

Row | Compound | inhibition [1] [%] | inhibition [2] [%] | Time (Mus musculus [3]) [h] | Emax at 3 µmol/kg (Mus musculus [4]) [%] | Activity (Mus musculus [5]) [%] | Ratio Ki (CHO) | inhibition [6] [%] | inhibition [7] [%] | Imax [8] [%]
1 | CNC(=O)[C@@]12C[C@@H]1[C@@H](n1cnc3c(NC)nc(C#Cc4ncccn4)nc31)[C@H](O)[C@@H]2O | 25 | 27 | 0.5 | 92.3 | – | – | – | – | –
2 | CNC(=O)[C@@]12C[C@@H]1[C@@H](n1cnc3c(NC)nc(C#Cc4ccsc4)nc31)[C@H](O)[C@@H]2O | 11 | 3 | 0.5 | – | – | – | – | – | –
3 | CNC(=O)[C@@]12C[C@@H]1[C@@H](n1cnc3c(NC)nc(C#Cc4ccccn4)nc31)[C@H](O)[C@@H]2O | 13 | – | 0.5 | 31.8 | 0 | – | – | – | –
4 | CNC(=O)[C@@]12C[C@@H]1[C@@H](n1cnc3c(NC)nc(C#Cc4ccc(F)cc4)nc31)[C@H](O)[C@@H]2O | 27 | – | 1 | 72 | 10.4 | > 30 | – | – | –
5 | CNC(=O)[C@@]12C[C@@H]1[C@@H](n1cnc3c(NC)nc(C#Cc4cccc(F)c4)nc31)[C@H](O)[C@@H]2O | 14 | – | 1 | 46.3 | 12.4 | – | – | – | –
6 | CNC(=O)[C@@]12C[C@@H]1[C@@H](n1cnc3c(NC)nc(C#Cc4ccc(-c5ccccc5)cc4)nc31)[C@H](O)[C@@H]2O | 18 | 21 | 1 | 57.7 | 14.3 | – | – | – | –
7 | CNC(=O)[C@@]12C[C@@H]1[C@@H](n1cnc3c(NC)nc(C#Cc4nccs4)nc31)[C@H](O)[C@@H]2O | 31 | 8 | 1 | 53.2 | 12.7 | – | – | – | –
8 | CNC(=O)[C@@]12C[C@@H]1[C@@H](n1cnc3c(NC)nc(C#Cc4cccnn4)nc31)[C@H](O)[C@@H]2O | 11 | 13 | 0.5 | – | – | – | – | – | –
9 | CNC(=O)[C@@]12C[C@@H]1[C@@H](n1cnc3c(NC)nc(C#Cc4ccccc4)nc31)[C@H](O)[C@@H]2O | 18 | – | 0.5 | 44.1 | 5 | – | – | – | –
10 | CNC(=O)[C@@]12C[C@@H]1[C@@H](n1cnc3c(NC)nc(C#Cc4ccc(Cl)cc4)nc31)[C@H](O)[C@@H]2O | 13 | – | 0.5 | 40.4 | 4.6 | – | – | – | –
11 | CNC(=O)[C@@]12C[C@@H]1[C@@H](n1cnc3c(NC)nc(C#Cc4ccccc4OC)nc31)[C@H](O)[C@@H]2O | 12 | 20 | 1 | 64.3 | – | – | – | – | –
12 | CNC(=O)[C@@]12C[C@@H]1[C@@H](n1cnc3c(NC)nc(C#Cc4cc(C)c(C)o4)nc31)[C@H](O)[C@@H]2O | 15 | 21 | 1 | – | – | – | – | – | –
13 | CNC(=O)[C@@]12C[C@@H]1[C@@H](n1cnc3c(NC)nc(C#CC4CC4)nc31)[C@H](O)[C@@H]2O | 38 | 15 | 1 | 54.6 | 19.1 | – | – | – | –
14 | CNC(=O)[C@@]12C[C@@H]1[C@@H](n1cnc3c(NC)nc(C#Cc4cccc(C(F)(F)F)c4)nc31)C(O)C2O (single isomer, unassigned) | 10 | 12 | 0.5 | – | – | – | – | – | –
15 | CNC(=O)[C@@]12C[C@@H]1[C@@H](n1cnc3c(NC)nc(C#Cc4cccs4)nc31)[C@H](O)[C@@H]2O | 25 | 20 | 1 | 100 | – | – | 3 | 47 | 28
16 | CNC(=O)[C@@]12C[C@@H]1[C@@H](n1cnc3c(NC)nc(C#Cc4ccc(CO)cc4)nc31)[C@H](O)[C@@H]2O | 16 | 11 | 1 | – | – | – | – | – | –
17 | CNC(=O)[C@@]12C[C@@H]1[C@@H](n1cnc3c(NC)nc(C#Cc4cc[nH]n4)nc31)[C@H](O)[C@@H]2O | 30 | 19 | 0.5 | – | – | – | – | – | –
18 | CNC(=O)[C@@]12C[C@@H]1[C@@H](n1cnc3c(NC)nc(C#CC4CCCCC4)nc31)[C@H](O)[C@@H]2O | 15 | 45 | 1 | 64.1 | – | – | – | – | –
19 | CNC(=O)[C@@]12C[C@@H]1[C@@H](n1cnc3c(NC)nc(C#Cc4ccncc4)nc31)[C@H](O)[C@@H]2O | 15 | 2 | 1 | – | – | – | – | – | –
20 | CNC(=O)[C@@]12C[C@@H]1[C@@H](n1cnc3c(NC)nc(C#Cc4cccc(OC)c4)nc31)[C@H](O)[C@@H]2O | 8 | 26 | 0.5 | – | – | – | – | – | –
21 | CNC(=O)[C@@]12C[C@@H]1[C@@H](n1cnc3c(NC)nc(C#Cc4ccc(OC)cc4)nc31)[C@H](O)[C@@H]2O | 10 | 24 | 0.5 | – | – | – | – | – | –
22 | CNC(=O)[C@@]12C[C@@H]1[C@@H](n1cnc3c(NC)nc(C#Cc4ccccc4F)nc31)[C@H](O)[C@@H]2O | 20 | – | 0.5 | 56 | 9.8 | – | – | – | –
23 | CNC(=O)[C@@]12C[C@@H]1[C@@H](n1cnc3c(NC)nc(C#Cc4cccnc4)nc31)[C@H](O)[C@@H]2O | 16 | 12 | 0.5 | – | – | – | – | – | –
24 | CCc1ccc(C#Cc2nc(NC)c3ncn([C@H]4[C@H](O)[C@H](O)[C@]5(C(=O)NC)C[C@H]45)c3n2)o1 | 18 | 4 | 1 | – | – | – | – | – | –
25 | CNC(=O)[C@H]1O[C@@H](n2cnc3c(NCc4cccc(I)c4)ncnc32)[C@H](O)[C@@H]1O [IB-MECA] | – | – | 1 | 94.1 | 38.7 | – | – | – | –
26 | CNC(=O)[C@@]12C[C@@H]1[C@@H](n1cnc3c(NC)nc(C#Cc4cc5ccccc5o4)nc31)[C@H](O)[C@@H]2O | 13 | 18 | 1 | 87.4 | – | – | – | – | –
